High-throughput results: PubChem, several laboratories
Only some compounds are listed: those with a hit (about 1.8% of all), similar ones and a draw of the others.
GRK2 inh = blocks RNA aptamer binding to human GRK2. bead flow cytometry, FAM-aptamer displacement from GRK2. inhibition of aptamer binding, % at 10 µM. 330,000 tested, 0.59% active. P25098;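 active = inhibition of aptamer binding above 40%, roughly 3 SD of noise, on plates passing a quality check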;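 note: median bead fluorescence of bound FAM aptamer so fluorescent compounds give negative values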
Target sequence (P25098 whole entry, looked up): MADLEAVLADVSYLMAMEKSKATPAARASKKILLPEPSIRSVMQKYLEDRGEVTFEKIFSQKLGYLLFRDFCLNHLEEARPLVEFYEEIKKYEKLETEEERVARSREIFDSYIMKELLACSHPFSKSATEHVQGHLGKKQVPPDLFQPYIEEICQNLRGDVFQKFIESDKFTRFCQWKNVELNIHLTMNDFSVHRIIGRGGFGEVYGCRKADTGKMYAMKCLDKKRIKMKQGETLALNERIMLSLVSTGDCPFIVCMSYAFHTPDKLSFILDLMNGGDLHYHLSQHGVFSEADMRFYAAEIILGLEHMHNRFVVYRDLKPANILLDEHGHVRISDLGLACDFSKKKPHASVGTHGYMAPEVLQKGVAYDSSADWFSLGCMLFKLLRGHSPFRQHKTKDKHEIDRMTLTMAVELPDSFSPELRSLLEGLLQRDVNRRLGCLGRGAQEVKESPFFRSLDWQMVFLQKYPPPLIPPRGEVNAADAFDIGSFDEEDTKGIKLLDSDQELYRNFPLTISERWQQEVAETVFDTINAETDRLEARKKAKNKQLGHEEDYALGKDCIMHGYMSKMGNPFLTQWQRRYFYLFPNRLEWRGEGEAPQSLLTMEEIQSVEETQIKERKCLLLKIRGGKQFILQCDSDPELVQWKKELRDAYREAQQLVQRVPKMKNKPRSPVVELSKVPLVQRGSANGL
CAL PDZ FP-1 = human CAL PDZ-peptide interaction inhibition | AID 504414 | 330,000 tested, 0.02% active | Q9HD26 | inhibition, % at 20 µM | purified CAL PDZ, TMR-peptide fluorescence polarization, 1 h;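 active = highest replicate inhibition of at least 40%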;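 note: plate controls were DMSO neutral control wells for no effect and unlabeled competitor peptide control wells for full effect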
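material = purified tagged CAL PDZ domain construct (CerCALP) | buffer or medium = sodium phosphate/NaCl buffer pH 7.4 with TCEP, IgG, Thesit | reagent = TMR-labelled reporter peptide T*-PRC34 bound in PDZ groove | incubation = 1 h room-temperature incubation prior to read | measured by = fluorescence polarization (mP) | evaluation = percent inhibition from loss of millipolarization | control set = unlabelled peptide and DMSO controls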
Tn7 DDE FP = inhibitors of Tn7 peptide binding to human fibrin DD(E) | P02675 | FP displacement of FITC-Tn7 peptide from fibrin DD(E); 0% = median of compound wells per plate | inhibition, % at 8.3 µM | 370,000 tested, 0.13% active | AID 720508;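 active = inhibition above the mean of compounds falling within the control limits plus 3 SD of them, cut at about 14% in these data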;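 note: 0% = plate median of compound wells and 100% = 10 µM Aha-Tn7 peptide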
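System: human fibrin DD(E); quantity: Fibrin-DD(E) at 2 µM final; also added: fluorescent Tn7 probe at 0.1 µM; compound dosing: single nominal test concentration of 8.3 µM per compound; schedule: 10 min preincubation, 3 h with tracer, room temperature; detection: fluorescence polarization of the labelled Tn7 tracer; repeats: one replicate per compound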
CAL PDZ FP-2 = CAL PDZ (human) peptide binding inhibition | purified CAL PDZ, TMR-peptide fluorescence polarization, 1 h | inhibition, % at 24.9 µM | 300,000 tested, 0.92% active;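 active = mean inhibition of at least 30% with at least half of replicates also reaching 30%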;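 note: 0% = DMSO neutral control and 100% = excess unlabeled competitor peptide PRC23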
ARNT TACC3 PPI = disruptors of human ARNT/TACC3 interaction; Q9Y6A5; AlphaScreen His-ARNT PAS-B/GST-TACC3 binding, luminescence; TACC3 fragment carries E629A point mutation; inhibition, % at 9.99 µM; 390,000 tested, 0.66% active; AID 623870;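 active = mean inhibition of replicates at least 50% and at least half of replicates each reaching 50%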;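 note: 0% = complete ARNT plus TACC3 wells and 100% = ARNT alone without TACC3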
Tn6 DDE FP = DD(E)-Tn6 binding inhibition, primary FP screen; P02675; Fibrin DD(E) TRITC-Tn6 fluorescence polarization displacement; inhibition, % at 8.3 µM; 370,000 tested, 0.21% active; AID 720509;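 active = inhibition above a per-campaign cutoff: mean of compounds within control limits plus 3 SD, cut at about 15% in these data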;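 note: 0% = median of all compound wells on the plate and 100% = blocking peptide control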
GRK2 CP1 = confirmation of human GRK2 inhibitors displacing RNA aptamer; shares compounds with GRK2 inh; bead-bound GRK2, FAM-aptamer displacement, flow cytometry; aptamer displacement, % at 10 µM; 2,000 tested, 4% active; AID 504451;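 active = aptamer displacement above 40%, near three times the noise of non-fluorescent compounds, on plates passing quality checks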;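 note: negative values mostly reflect intrinsic compound fluorescence rather than true enhancement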
FAM quench CP1 = counter-screen for GRK2 aptamer inhibitors: fluorescent aptamer quenchers; shares compounds with GRK2 inh; Carboxyfluorescein RNA aptamer on beads, flow cytometry quenching; stronger effect = lower value; fluorescence response (% of DMSO), % at 10 µM; 2,000 tested, under 10 active;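 active = compounds that quench the bead-bound fluorescent RNA probe, cutting fluorescence to under half of the solvent control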;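 note: counterscreen run without GRK2 so only probe quenching by compound is measured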
GRK2 confirm 2 = confirmation of human GRK2 inhibitors binding RNA aptamer site; AID 504782; 360 tested, under 10 active; inhibition of aptamer binding, % at 10 µM; bead-bound GRK2, FAM-aptamer displacement, flow cytometry; shares compounds with GRK2 inh;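 active = inhibition of aptamer binding above 40%, about triple the noise seen with nonglowing compounds, on plates passing quality control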;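 note: negative values mostly come from compounds that fluoresce themselves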
FAM quench CP2 = quenches fluorescent RNA aptamer, GRK2 hit artifact; shares compounds with GRK2 inh; 360 tested, under 10 active; carboxyfluorescein RNA aptamer beads, flow cytometry quenching; stronger effect = lower value; fluorescence response vs DMSO, % at 10 µM;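 active = response vs DMSO under 50%, meaning signal dropped by over half, treated as fluorescence quencher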;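 note: labelled aptamer on streptavidin beads without GRK2 as a quench counter-screen; 100% = bead fluorescence of DMSO wells and lower means quenching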
The depositor's hits bear a star.

What do the screens show for `CC(C)NC(=O)N[C@@H]1CC[C@@H](CCN)O[C@H]1CO`?
ARNT TACC3 PPI: -3

What do the screens show for `O=C(CSc1ccccc1)Nc1ccc(Cl)c(S(=O)(=O)N2CCOCC2)c1`?
GRK2 inh: 21; CAL PDZ FP-1: -2; Tn7 DDE FP: -2; CAL PDZ FP-2: 0; ARNT TACC3 PPI: 9; Tn6 DDE FP: -7; GRK2 CP1: -3; FAM quench CP1: 97

What do the screens show for `COc1cc(NS(=O)(=O)c2ccc3c(c2)C(C)(C)C(=O)N3C)cc(OC)c1`?
GRK2 inh: 44*; CAL PDZ FP-1: -1; Tn7 DDE FP: -8; CAL PDZ FP-2: -3; Tn6 DDE FP: 0; GRK2 CP1: 4; FAM quench CP1: 99

Results for COc1ccc(-c2cccc(C3CC=CC4C3C(=O)N(Cc3ccccc3)C4c3ccc(C(F)(F)F)cc3)c2)cc1 (stereo not drawn) ?
GRK2 inh: 0; CAL PDZ FP-1: -1; Tn7 DDE FP: -1; CAL PDZ FP-2: -3; ARNT TACC3 PPI: 5; Tn6 DDE FP: 2

What do the screens show for `CC(C)C[C@H]1CN=C(Nc2ccccc2)N1CC1CCCCCC1`?
GRK2 inh: 58*; CAL PDZ FP-1: 0; Tn7 DDE FP: 2; CAL PDZ FP-2: 0; ARNT TACC3 PPI: -4; Tn6 DDE FP: -1; GRK2 CP1: -2; FAM quench CP1: 99

How did O=C1c2cccc3c([N+](=O)[O-])ccc(c23)C(=O)N1O do in these assays?
GRK2 inh: 56*; CAL PDZ FP-1: 0; Tn7 DDE FP: -5; CAL PDZ FP-2: -6; ARNT TACC3 PPI: 18; Tn6 DDE FP: 4; GRK2 CP1: -6; FAM quench CP1: 97

Results for NC(=O)C1CCN(CC(=O)Nc2cccnc2Cl)CC1 ?
GRK2 inh: 42*; CAL PDZ FP-1: 0; Tn7 DDE FP: -2; CAL PDZ FP-2: 0; ARNT TACC3 PPI: -3; Tn6 DDE FP: 2; GRK2 CP1: -4; FAM quench CP1: 135

What do the screens show for `Cc1ccc(NC(=O)c2cc(N3C(=O)C=CC3=O)ccc2N2CCOCC2)cc1Cl`?
GRK2 inh: 71*; CAL PDZ FP-1: 0; Tn7 DDE FP: -5; CAL PDZ FP-2: -7; ARNT TACC3 PPI: -7; Tn6 DDE FP: -11; GRK2 CP1: -2; FAM quench CP1: 101

Results for CC(=O)c1c(C)[nH]c(C(=O)CN2C(=O)NC(C)(c3ccc(C)cc3)C2=O)c1C (stereo not drawn) ?
GRK2 inh: 54*; CAL PDZ FP-1: 0; Tn7 DDE FP: 0; CAL PDZ FP-2: -3; ARNT TACC3 PPI: 8; Tn6 DDE FP: -4; GRK2 CP1: -2; FAM quench CP1: 103

What do the screens show for `Cc1cccc(NC(=O)CCS(=O)(=O)c2ccc(Cl)cc2)c1`?
GRK2 inh: 3; CAL PDZ FP-1: 0; Tn7 DDE FP: -4; CAL PDZ FP-2: -1; ARNT TACC3 PPI: 1; Tn6 DDE FP: 1; GRK2 confirm 2: 0; FAM quench CP2: 100

What do the screens show for `O=C1CC(N(Cc2ccc3c(c2)OCO3)C(=O)Nc2ccc(F)cc2)C(=O)N1c1ccccc1` (stereo not drawn)?
GRK2 inh: 0; CAL PDZ FP-1: -3; Tn7 DDE FP: 2; ARNT TACC3 PPI: 0; Tn6 DDE FP: 2

How did COc1ccc(Cl)cc1-c1nc(SCC(=O)NC(C)C)n[nH]1 do in these assays?
GRK2 inh: 46*; CAL PDZ FP-1: 1; Tn7 DDE FP: -2; CAL PDZ FP-2: -2; ARNT TACC3 PPI: -20; Tn6 DDE FP: -1; GRK2 CP1: -1; FAM quench CP1: 98

What do the screens show for `CCOc1ccc(N=Nc2ccc(O)c3ncccc23)cc1`?
GRK2 inh: 4; CAL PDZ FP-1: -1; Tn7 DDE FP: -1; CAL PDZ FP-2: -4; ARNT TACC3 PPI: 5; Tn6 DDE FP: -4

What do the screens show for `O=C(c1ccc(=O)oc1)N1CCCc2ccccc21`?
GRK2 inh: 42*; CAL PDZ FP-1: 0; Tn7 DDE FP: 6; CAL PDZ FP-2: -4; ARNT TACC3 PPI: 36; Tn6 DDE FP: 0; GRK2 CP1: 7; FAM quench CP1: 106

How did COC(=O)C1CSC(C(=O)OC)N1C(=O)Nc1ccc(Cl)cc1 (stereo not drawn) do in these assays?
GRK2 inh: 1; CAL PDZ FP-1: 0; Tn7 DDE FP: 2; CAL PDZ FP-2: -2; ARNT TACC3 PPI: -1; Tn6 DDE FP: 2

Results for Cc1ccc(-c2nc3ccc(C)cn3c2Cc2ccccc2C(F)(F)F)cc1 ?
Tn7 DDE FP: 6; Tn6 DDE FP: 1

Results for CN(C)S(=O)(=O)c1ccc(N2CCCC2)c(C(=O)Nc2nc3c(ccc4ccccc43)s2)c1 ?
GRK2 inh: 0; CAL PDZ FP-1: -3; Tn7 DDE FP: 8; CAL PDZ FP-2: -1; ARNT TACC3 PPI: -4; Tn6 DDE FP: 0; GRK2 confirm 2: 4; FAM quench CP2: 106

What do the screens show for `CCSc1nc2sc3c(c2c(=O)n1CC)CCC3`?
GRK2 inh: 3; CAL PDZ FP-1: -1; Tn7 DDE FP: -1; CAL PDZ FP-2: 1; ARNT TACC3 PPI: -8; Tn6 DDE FP: -10; GRK2 confirm 2: 16; FAM quench CP2: 99

How did Cc1ccc(C(=O)Nc2c(N)nc(SCC(=O)NCC3CCCO3)[nH]c2=O)cc1 (stereo not drawn) do in these assays?
GRK2 inh: 1; CAL PDZ FP-1: -1; Tn7 DDE FP: 8; CAL PDZ FP-2: -2; ARNT TACC3 PPI: -4; Tn6 DDE FP: -3

Results for NC(=S)N1OC[C@@H]2COc3ccc4ccccc4c3[C@@H]21 ?
GRK2 inh: 65*; CAL PDZ FP-1: -1; Tn7 DDE FP: 2; CAL PDZ FP-2: -5; ARNT TACC3 PPI: -4; Tn6 DDE FP: 10; GRK2 CP1: 1; FAM quench CP1: 95

What do the screens show for `CC(C)(C)c1ccc(C(=O)NN2C(=O)CSC2=S)cc1`?
GRK2 inh: 55*; CAL PDZ FP-1: 0; Tn7 DDE FP: 6; CAL PDZ FP-2: -9; ARNT TACC3 PPI: 0; Tn6 DDE FP: 10; GRK2 CP1: -4; FAM quench CP1: 98
